NF-kB neuron act – compounds increasing NF-kB expression in human neuronal cells; 1.6% of 190,000 active; fold change at 12.5 µM; NF-kB reporter expression; stronger effect = higher value; in the data active means fold change above about 3.3
STAT1 act – STAT1 signaling activation. NIH 3T3 STAT1-luciferase reporter, IFN-gamma, luminescence; 100% = IFN-gamma alone, no compound. activation (% of control), % at 5.5 µM. 2.6% of 200,000 active. AID 932;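 active means activation above the screen-wide mean activation plus 3 SD, cut at about 130% in these data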;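 further: raw ratio to IFN-gamma control signal so 100% means no change and 0% no light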
FLuc inhib CS – inhibits firefly luciferase, flagging false hits in luciferase inhibition screens | P08659 | ATPLite firefly luciferase biochemical luminescence, 10 min | inhibition, % at 10 µM | 1.5% of 200,000 active;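 active means inhibition above about 50% when tested at 10 µM, limit read from the data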
Target sequence (P08659 whole entry, looked up): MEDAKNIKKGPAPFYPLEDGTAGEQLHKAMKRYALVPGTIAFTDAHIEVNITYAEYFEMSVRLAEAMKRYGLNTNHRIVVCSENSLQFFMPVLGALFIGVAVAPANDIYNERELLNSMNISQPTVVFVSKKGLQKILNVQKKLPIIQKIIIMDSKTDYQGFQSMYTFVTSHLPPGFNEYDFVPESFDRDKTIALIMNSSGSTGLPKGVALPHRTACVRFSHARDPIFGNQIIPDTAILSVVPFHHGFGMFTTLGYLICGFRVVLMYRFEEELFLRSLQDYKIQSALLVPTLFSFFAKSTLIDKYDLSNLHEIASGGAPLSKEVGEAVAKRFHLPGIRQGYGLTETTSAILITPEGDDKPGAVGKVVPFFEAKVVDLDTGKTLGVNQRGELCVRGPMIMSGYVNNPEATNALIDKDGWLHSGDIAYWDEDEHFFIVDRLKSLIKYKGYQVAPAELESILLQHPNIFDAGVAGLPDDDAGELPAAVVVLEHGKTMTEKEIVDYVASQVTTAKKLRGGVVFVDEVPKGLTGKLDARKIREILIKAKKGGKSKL
APP 5'UTR act – activates APP 5'UTR luciferase reporter | SH-SY5Y APP 5'UTR luciferase reporter, luminescence; zero percent = DMSO vehicle wells | activation, % at 2 µM | 1% of 190,000 active | AID 1276;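 active means activation above a set limit, based on mean plus 3 SD of controls, cut at about 140% in these data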
Rad51 HR inh – blocks human Rad51 in homologous recombination; 0.085% of 200,000 active; hRad51 DNA strand exchange, fluorescence dequenching; AID 1385; inhibition, % at 10 µM;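 active means inhibition above 40% at the single screening dose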;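 further: 0% = DMSO control wells and 100% = blanks with heterologous ssDNA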
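material = hRad51 filaments on single-stranded DNA | reagent = Donor/quencher-labelled 47-bp dsDNA substrate | compound = 10 µM final, single point | schedule = strand-exchange reaction 15 min at room temperature | measured by = fluorescein emission 520 nm, excitation 485 nm | read-out basis = % inhibition versus plate control and blank means | benchmarks = plate controls and plate blanks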
FLuc act counter – affects firefly luciferase, flagging false hits in luciferase stimulation screens; 200,000 tested, under 10 active; ATPlite luciferase biochemical, luminescence, 10 min; 0 = ATP-free wells, 1 = DMSO control; P08659; activation factor at 10 µM;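 active means luciferase activation factor, scaled between plate controls, of at least 2 with compound at 10 µM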
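Assay system – cell-free luciferase reagent · Medium – PBS-based ATP solution · Dosing – test compounds dosed from 2 mM stocks in 100% DMSO · Timing – 10 min, room temperature · Technique – light output (luminescence) · Measure – luminescence gain marking luciferase activators · Controls – No-ATP low control, compound-free enzyme-plus-ATP high control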
* = called active by the depositor; i = inactive; . = no result given. The list is not random: actives were taken first. Their share in the collection is about 3.9%.

SMILES	NF-kB neuron act	STAT1 act	FLuc inhib CS	APP 5'UTR act	Rad51 HR inh	FLuc act counter
O=C(CNC(=O)c1ccccc1)OCc1nc2ccccc2s1	0.67	139*	12	55	-13	0.9
COc1ccc(/C=N/NC(=O)c2nonc2C)cc1	1.6	129*	47	1	4	0.5
Cc1nn(-c2ccc3ccccc3c2)c(=O)c2ccccc12	3.2	149*	13	142*	-6	0.9
COc1cc(OC)c2ccc(=O)oc2c1C(CCN1CCN(c2ccccc2)CC1)c1ccc(N(C)C)cc1 (centres undefined)	.	.	.	.	-6	.
CCCc1ccc(-c2ccc(C(=O)O)cc2)nc1	2.6	131*	23	92	4	0.8
O=C(c1ccc2ccccc2n1)N1CCN(c2ccccc2O)CC1	1.1	100	5	43	87*	1
CC(C)Oc1ccc(C(=O)NC2=NCCS2)cc1	8.3*	94	75*	154*	32	0.3
CC(C)(C)C1CCC(=NOC(=O)c2ccc(F)cc2)CC1 (centres undefined)	1.1	95	5	-4	-5	0.9
Cn1cncc1C(=O)c1ccccc1	.	.	.	.	1	.
Cc1cc(C(=O)Nc2nc(C)c(C(=O)N(C)C)s2)ccc1[N+](=O)[O-]	1.1	150*	20	104	16	0.8
COc1ccccc1OCC(=O)Nc1ccccn1	1.1	129*	71*	125	2	0.3
O=C(c1ccco1)N1CCN(c2cc(N3CCOCC3)c(F)cc2[N+](=O)[O-])CC1	0.98	95	-4	-13	1	1
Cc1cccc(C(=O)NCCc2csc(C)n2)c1	1.3	105	-4	-3	0	1
O=C(Nc1ccccc1)c1ccc2c(c1)OCCO2	5.5*	146*	65*	132	-4	0.4
COc1cccc(OCc2nc3ccccc3[nH]2)c1	3.4*	126	52*	131	-4	0.5
COc1ccccc1OCCC(=O)OCC(=O)c1c(N)n(C)c(=O)n(C)c1=O	1	98	-4	9	-2	1
CCC(=O)Nc1c(C(=O)Nc2ccc3c(c2)OCCO3)oc2ccccc12	1.9	144*	-5	123	-67	1
CC(/C=C/c1ccccc1F)=N\NC(=O)c1ccc(Cl)cc1	0.83	93	-2	-2	1	1
O=C1C(=C2SCCCS2)CC/C1=C\c1ccc(F)cc1	2.4	73	93*	49	-3	0.1
C/C(=N\Nc1cccc2cccnc12)c1ccccn1	0.97	61	87*	272*	-4	0.1
Cc1cc(N(CCO)CCO)ccc1N=Nc1cc(F)ccc1F	1.1	133*	-1	19	4	1
CC1Cc2ccccc2N1S(=O)(=O)c1cccc(C(=O)N2CC(=O)Nc3ccccc32)c1 (centres undefined)	.	.	.	.	-6	.
CCC(=O)N1CCN(c2ccc(NC(=O)c3cc4ccccc4o3)cc2Cl)CC1	0.35	92	-4	-14	.	1
CSc1n[nH]c(NCc2ccc(C)cc2)n1	1.5	111	60*	30	2	0.4
Clc1ccc(/C=C/c2nc3ccccc3[nH]2)cc1	3.8*	52	96*	.	-2	0
SMILES	NF-kB neuron act	STAT1 act	FLuc inhib CS	APP 5'UTR act	Rad51 HR inh	FLuc act counter
Cn1c(O)c(/C=C2\C=Nc3ccccc32)sc1=Nc1ccc(C(=O)O)cc1	.	.	.	.	-5	.
O=C(/C=C/c1ccco1)N1CCc2ccccc21	7.7*	90	82*	250*	-1	0.2
CN=c1scc(C)n1/N=C/c1cc(Br)c(O)c(Br)c1	5.5*	110	32	-4	4	0.7
N#Cc1ccc(N2Cc3ccccc3C2=NC(=O)c2cccnc2Cl)cc1	5*	107	26	2	9	0.7
O=C(COC(=O)CCc1ccc(S(=O)(=O)N2CCOCC2)cc1)NC(=O)NC1CCCCC1	1.1	100	-11	3	14	1.1
O=C(/C(=N\Nc1ccccc1)Sc1nnnn1-c1ccccc1)c1ccccc1	0.95	104	0	6	.	1
CC(=O)c1cccc(NC(=O)C(C)N(C)CC(=O)Nc2ccc(Cl)cc2)c1 (centres undefined)	.	.	.	.	3	.
COc1ccc(/C=C2\CCCC3C2=NN(C(=O)CSc2n[nH]c(N)n2)C3c2ccc(OC)cc2)cc1 (centres undefined)	0.77	105	-9	9	9	1.1
Cc1cc(C(=O)CN2C(=O)c3ccccc3S2(=O)=O)c(C)n1-c1ccccc1	0.62	104	63*	-35	0	0.4
O=C(Nc1cccc([N+](=O)[O-])c1)c1ccn[nH]1	2.3	126	-5	28	5	1.1
Cc1cccc(C(=O)Nc2sc(C)c(-c3ccccc3)c2C#N)c1	3.5*	133*	14	27	-1	0.9
COc1ccc(OCCC(=O)Nc2nccs2)cc1	1.5	106	8	-3	3	0.9
CCOc1ccccc1NC(=O)Nc1ccc(Br)cn1	0.86	98	-1	10	.	1
Cc1cccc(/C=N/Nc2nncc3ccccc23)c1	1.1	51	94*	208*	5	0.1
CCCCOc1ccc(-c2ncc([N+](=O)[O-])cn2)cc1	.	.	.	.	2	.
CC/C(=N\NC(=O)c1csc(C)c1C)c1cccs1	5.2*	138*	81*	80	10	0.2
O=C(Nc1ccc2c(c1)OCO2)c1c(F)c(F)c(F)c(F)c1F	1.3	102	5	24	-4	1
C=C(C)COc1ccc2c(C)c(C)c(=O)oc2c1OCC(=C)C	1.3	100	-1	-1	-1	1
O=C(NC(=O)c1ccccc1)NC1(C(F)(F)F)OCCO1	4.2*	135*	12	97	1	0.9
CC(C)CCSc1nc2ccccc2[nH]1	1.1	129*	36	100	1	0.6
O=C(c1cccs1)N1CCn2c1nc1ccccc12	2.5	127	49	80	8	0.5
O=C1c2ccccc2C(=O)N1CCCCN(C(=O)c1ccco1)c1ccc(Cl)cc1	0.95	93	-10	7	1	1.1
Cc1ccc(N(NC(=O)C(O)(c2ccccc2)c2ccccc2)C(=O)CCl)cc1	0.11	100	5	-15	2	0.9
O=C(/C=C/Nc1ccc(F)cc1)c1cccs1	.	80	.	160*	-4	.
